Assays:
[1] = biological target: T1, Bcl-2-like protein 1 (Homo sapiens, UniProt Q07817); test: Binding affinity to N-terminal GST-tagged BCL-XL (unknown origin) assessed as dissociation rate constant by SPR analysis
[2] = tested on: MOLT-4; test: Induction of apoptosis in human MOLT-4 cells assessed as externalization of phosphatidylserine measured after 24 hrs by annexin-V staining based flow cytometry; format: functional, cell-based
In short: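 Phosphatidylserine exposure in MOLT-4 cells was scored by annexin V binding after 24 h exposure to increasing inhibitor concentrations. Results are expressed as percent annexin V-positive cells.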

[3] = biological target: T1, Bcl-2-like protein 1; test: Binding affinity to N-terminal GST-tagged BCL-XL (unknown origin) assessed as residence half-life by SPR analysis
[4] = biological target: T1, Bcl-2-like protein 1; test: Binding affinity to N-terminal GST-tagged BCL-XL (unknown origin) assessed as association rate constant by SPR analysis
[5] = species on record: Homo sapiens; test: Selectivity ratio of Ki for inhibition of F-Bak binding to GST-tagged BCL2 (unknown origin) to Ki for inhibition of F-Bak binding to GST-tagged BCL-XL (unknown origin)
[6] = tested on: MOLT-4; test: Cytotoxicity against human MOLT-4 cells assessed as reduction in cell viability measured after 48 hrs by celltiter-glo assay; format: functional, cell-based; conditions: MOLT-4, 48 h
[7] = biological target: T1, Bcl-2-like protein 1; test: Binding affinity to N-terminal GST-tagged BCL-XL (unknown origin) assessed as equilibrium dissociation constant by SPR analysis
[8] = tested on: MOLT-4; test: Induction of mitochondrial membrane depolarization in human MOLT-4 cells measured after 24 hrs; format: functional, cell-based
[9] = tested on: RS4-11; test: Cytotoxicity against human RS4-11 cells assessed as reduction in cell viability measured after 48 hrs by celltiter-glo assay; format: functional, cell-based; conditions: RS4-11, 48 h
[10] = biological target: Apoptosis regulator Bcl-2 (Homo sapiens, UniProt P10415); test: Inhibition of F-Bak binding to GST-tagged BCL2 (unknown origin) measured after 1 hr by TR-FRET assay
[11] = tested on: MOLT-4; test: Induction of apoptosis in human MOLT-4 cells assessed as activation of caspase-3/7 measured after 24 hrs by caspase-3/7 fluorescence assay; format: functional, cell-based
In short: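 MOLT-4 cells incubated 24 h with a rising concentration series of inhibitor. Read-out was caspase-3 and caspase-7 activation, reported as percentage of caspase-3/-7-positive cells.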

[12] = biological target: Induced myeloid leukemia cell differentiation protein Mcl-1 (Homo sapiens, UniProt Q07820); test: Inhibition of F-Bak binding to GST-tagged MCL1 (unknown origin) measured after 1 hr by TR-FRET assay
[13] = biological target: T1, Bcl-2-like protein 1; test: Inhibition of F-Bak binding to GST-tagged BCL-XL (unknown origin) measured after 1 hr by TR-FRET assay

T1 sequence (Q07817 whole entry): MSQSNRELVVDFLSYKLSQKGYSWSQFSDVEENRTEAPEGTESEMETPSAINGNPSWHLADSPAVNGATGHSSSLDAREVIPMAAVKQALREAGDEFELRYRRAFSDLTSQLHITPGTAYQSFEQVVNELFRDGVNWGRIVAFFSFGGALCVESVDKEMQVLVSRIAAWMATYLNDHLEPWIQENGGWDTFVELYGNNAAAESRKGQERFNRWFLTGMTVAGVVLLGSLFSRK
Induced myeloid leukemia cell differentiation protein Mcl-1, sequence (Q07820 whole entry): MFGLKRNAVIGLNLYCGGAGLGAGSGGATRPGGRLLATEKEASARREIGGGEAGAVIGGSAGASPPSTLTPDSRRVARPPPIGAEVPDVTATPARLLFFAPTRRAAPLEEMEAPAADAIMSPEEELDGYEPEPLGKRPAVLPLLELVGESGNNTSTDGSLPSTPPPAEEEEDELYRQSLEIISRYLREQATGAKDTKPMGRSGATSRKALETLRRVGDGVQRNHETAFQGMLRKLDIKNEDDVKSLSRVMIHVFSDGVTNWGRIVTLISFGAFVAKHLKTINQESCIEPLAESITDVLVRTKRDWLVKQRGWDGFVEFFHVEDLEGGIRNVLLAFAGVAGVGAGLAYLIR
Apoptosis regulator Bcl-2, sequence (P10415 whole entry): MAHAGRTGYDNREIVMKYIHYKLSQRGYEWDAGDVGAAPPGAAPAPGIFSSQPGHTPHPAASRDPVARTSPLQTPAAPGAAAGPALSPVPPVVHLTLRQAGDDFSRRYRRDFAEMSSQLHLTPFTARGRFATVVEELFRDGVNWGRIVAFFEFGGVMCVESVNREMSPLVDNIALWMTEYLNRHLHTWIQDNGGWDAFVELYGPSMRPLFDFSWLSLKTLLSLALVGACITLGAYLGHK

SMILES | K [1] | Activity [2] | T1/2 [3] | K [4] | Ratio Ki [5] | EC50 [6] | Kd [7] | Activity [8] | EC50 [9] | Ki [10] | Activity [11] | Ki [12] | Ki [13]
O=C(NS(=O)(=O)c1ccc(N[C@H](CCN2CCOCC2)CSc2ccccc2)c(S(=O)(=O)C(F)(F)F)c1)c1csc(N2CCc3cccc(C(=O)Nc4nc5ccccc5s4)c3C2)n1 | 0.000234 s⁻¹ | Dose-dependent effect | 49 min | 5.88 10^5/M/s | > 220 | 80 nM | 0.4 nM | Dose-dependent effect | > 5000 nM | 193 nM | Dose-dependent effect | > 3900 nM | 0.43 nM
CN(C)CC[C@H](CSc1ccccc1)Nc1ccc(S(=O)(=O)NC(=O)c2csc(N3CCc4cccc(C(=O)Nc5nc6ccccc6s5)c4C3)n2)cc1[N+](=O)[O-] | 0.0109 s⁻¹ | – | 1 min | 2.18 10^7/M/s | > 220 | > 5000 nM | 0.5 nM | – | > 5000 nM | – | – | > 1560 nM | 0.14 nM
